Experimental findings from ChEMBL document CHEMBL1131239, “Orally active benzamide antipsychotic agents with affinity for dopamine D2, serotonin 5-HT1A, and adrenergic alpha1 receptors” (J Med Chem, 1998) are described below.

Assay [1] deals with T1, Adrenergic receptor alpha-1 (Rattus norvegicus, UniProt P15823+P23944+P43140).
T1 sequence (P15823 whole entry): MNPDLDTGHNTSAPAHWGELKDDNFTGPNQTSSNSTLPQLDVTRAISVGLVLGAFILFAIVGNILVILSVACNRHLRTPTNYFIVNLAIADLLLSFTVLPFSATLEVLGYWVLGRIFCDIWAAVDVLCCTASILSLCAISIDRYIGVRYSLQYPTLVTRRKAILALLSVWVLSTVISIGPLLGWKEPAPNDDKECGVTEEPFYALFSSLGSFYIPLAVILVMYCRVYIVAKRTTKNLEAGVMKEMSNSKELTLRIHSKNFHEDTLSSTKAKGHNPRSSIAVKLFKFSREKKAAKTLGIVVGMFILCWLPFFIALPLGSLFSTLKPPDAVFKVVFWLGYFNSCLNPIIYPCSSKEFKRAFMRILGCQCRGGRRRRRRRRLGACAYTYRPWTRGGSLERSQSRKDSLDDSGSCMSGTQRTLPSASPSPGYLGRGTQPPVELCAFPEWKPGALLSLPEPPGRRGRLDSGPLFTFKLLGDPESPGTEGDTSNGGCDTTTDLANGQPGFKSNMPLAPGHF
T1 sequence (P23944 whole entry): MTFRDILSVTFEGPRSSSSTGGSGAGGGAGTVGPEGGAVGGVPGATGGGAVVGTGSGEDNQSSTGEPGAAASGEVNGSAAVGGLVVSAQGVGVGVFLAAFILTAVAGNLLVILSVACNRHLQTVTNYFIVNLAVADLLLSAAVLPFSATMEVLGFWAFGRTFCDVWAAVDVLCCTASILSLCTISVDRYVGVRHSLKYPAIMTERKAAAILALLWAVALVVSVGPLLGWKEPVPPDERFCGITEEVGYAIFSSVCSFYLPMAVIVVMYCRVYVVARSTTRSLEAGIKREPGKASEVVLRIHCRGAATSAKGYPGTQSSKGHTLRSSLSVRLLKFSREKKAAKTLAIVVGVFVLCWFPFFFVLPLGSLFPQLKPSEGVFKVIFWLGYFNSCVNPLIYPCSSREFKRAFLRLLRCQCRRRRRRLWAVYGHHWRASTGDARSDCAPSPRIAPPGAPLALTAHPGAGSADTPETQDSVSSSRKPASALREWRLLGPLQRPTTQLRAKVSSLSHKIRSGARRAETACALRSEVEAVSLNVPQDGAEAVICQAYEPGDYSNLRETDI
T1 sequence (P43140 whole entry): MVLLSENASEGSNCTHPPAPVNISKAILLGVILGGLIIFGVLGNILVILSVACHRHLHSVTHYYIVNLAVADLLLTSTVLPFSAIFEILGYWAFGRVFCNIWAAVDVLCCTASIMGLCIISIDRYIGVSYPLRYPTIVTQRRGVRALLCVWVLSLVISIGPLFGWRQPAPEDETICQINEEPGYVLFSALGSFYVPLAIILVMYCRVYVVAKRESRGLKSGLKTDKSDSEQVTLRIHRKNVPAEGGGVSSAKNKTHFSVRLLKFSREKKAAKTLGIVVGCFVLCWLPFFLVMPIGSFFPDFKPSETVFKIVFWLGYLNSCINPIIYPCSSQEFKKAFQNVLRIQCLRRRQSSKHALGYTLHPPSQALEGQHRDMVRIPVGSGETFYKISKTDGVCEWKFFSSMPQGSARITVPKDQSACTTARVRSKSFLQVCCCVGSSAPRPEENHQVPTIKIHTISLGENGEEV
The experiment in a line: Binding affinity against Alpha-1 adrenergic receptor from rat cerebral cortex. The assay is classed as tissue-based.

The subject of assay [2] is Rattus norvegicus. Nature of the assay: compound was tested for antipsychotic activity by conditioned avoidance response(CAR) assay in rats with a pretreatment period of 30 min upon intra peritoneal administration at a concentration of 5 mg/kg. The format is functional. A digest of the protocol:
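Rat conditioned avoidance test modified from Martin et al. Trained rats (N = 4) were run in 1-h sessions on two consecutive days. Fed animals had food and water until placed in the test chambers. Dosing was ip with 30 min pretreatment, and activity was expressed as percent inhibition at the stated dose.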

In assay [3] the test system is Rattus norvegicus. The experiment in a line: compound was tested for antipsychotic activity by conditioned avoidance response(CAR) assay in rats with a pretreatment period of 30 min upon intra peritoneal administration at a concentration of 1 mg/kg. The assay is classed as functional. An outline of the steps: (§1)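 Trained rats (N = 4) were run in 1-h sessions on two consecutive days, with the experimenter blind to drug and dose. Fed rats had food and water until placed in the test chambers. Fasted rats had no food overnight before the experiment.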

The test system of assay [4] is Rattus norvegicus. The experiment in a line: compound was tested for antipsychotic activity by conditioned avoidance response(CAR) assay in rats with a pretreatment period of 60 min upon peroral administration at a concentration of 20 mg/kg. The assay is classed as functional. To be noted: route oral. A digest of the protocol:
as §1

Assay [5] concerns the target T2, 5-hydroxytryptamine receptor 1A (Rattus norvegicus, UniProt P19327).
T2 sequence (P19327 whole entry): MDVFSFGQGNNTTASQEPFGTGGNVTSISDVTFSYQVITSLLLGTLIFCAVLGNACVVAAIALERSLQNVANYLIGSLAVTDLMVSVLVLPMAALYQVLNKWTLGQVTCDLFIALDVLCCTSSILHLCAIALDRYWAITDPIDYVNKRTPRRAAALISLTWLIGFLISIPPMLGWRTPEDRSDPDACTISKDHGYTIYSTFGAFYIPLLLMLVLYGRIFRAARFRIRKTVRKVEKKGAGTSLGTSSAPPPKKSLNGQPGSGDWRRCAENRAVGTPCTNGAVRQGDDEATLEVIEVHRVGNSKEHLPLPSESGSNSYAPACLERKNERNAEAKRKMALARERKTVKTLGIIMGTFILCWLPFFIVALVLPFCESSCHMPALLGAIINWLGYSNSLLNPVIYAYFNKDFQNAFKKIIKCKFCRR
Nature of the assay: Compound was evaluated for its binding affinity against 5-hydroxytryptamine 1A receptor from rat cerebral cortex. The assay is classed as tissue-based.

Assay [6] has as its system Rattus norvegicus. The experiment in a line: compound was tested for antipsychotic activity by conditioned avoidance response(CAR) assay in rats with a pretreatment period of 30 min upon intra peritoneal administration at a concentration of 15 mg/kg. The assay is classed as functional. A digest of the protocol:
as §1

For assay [7], the system named is Rattus norvegicus. The experiment in a line: Percent catalepsy in male Spargue-Dawley rat at pretreatment time 60 mins and administered ip at dose 50 mg/kg. The assay is classed as functional. Particulars: route intraperitoneal. A digest of the protocol:
(§2)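 Catalepsy in rats, groups of five per drug treatment, scored blind to drug and dose. Each session included a saline or vehicle negative control and a haloperidol 2 mg/kg positive control. Deaths during the experiment were recorded in the catalepsy column as number dead out of five.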

For assay [8], the system named is Rattus norvegicus. Nature of the assay: compound was tested for antipsychotic activity by conditioned avoidance response(CAR) assay in rats with a pretreatment period of 30 min upon intra peritoneal administration. The format is functional. A digest of the protocol: as §1
Assay [9] has as its system Rattus norvegicus. The experiment in a line: compound was tested for antipsychotic activity by conditioned avoidance response(CAR) assay in rats with a pretreatment period of 30 min upon peroral administration. To be noted: po. The assay is classed as functional. An outline of the steps: as §1
The subject of assay [10] is Rattus norvegicus. Nature of the assay: Percent catalepsy in male Spargue-Dawley rat at pretreatment time 60 mins and when administered ip at dose 50 mg/kg. To be noted: route intraperitoneal. The format is functional. An outline of the steps:
as §2

Assay [11] deals with Rattus norvegicus. Nature of the assay: compound was tested for antipsychotic activity by conditioned avoidance response(CAR) assay in rats with a pretreatment period of 120 min upon peroral administration. The format is functional. Particulars: po. A digest of the protocol:
as §1

Assay [12] concerns Rattus norvegicus. Nature of the assay: compound was tested for antipsychotic activity by conditioned avoidance response(CAR) assay in rats with a pretreatment period of 60 min upon peroral administration. The assay is classed as functional. To be noted: po. A digest of the protocol: as §1
The test system of assay [13] is Rattus norvegicus. The experiment in a line: Percent catalepsy in male Spargue-Dawley rat at pretreatment time 240 mins and when administered ip at dose 100 mg/kg (3/5L denotes that three rats out of five died during the course of experiment). The format is functional. Particulars: route intraperitoneal. A digest of the protocol:
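Catalepsy scored in groups of five rats per drug treatment, with the experimenter blind to drug and dose, in a quiet room. Each session included two control groups: saline (or vehicle) as negative control and haloperidol 2 mg/kg as positive control. Deaths during the experiment were recorded as lethality (e.g., 3/5L) in place of percent catalepsy.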

Assay [14] relates to Rattus norvegicus. Nature of the assay: Percent catalepsy in male Spargue-Dawley rat at pretreatment time 60 mins and when administered po at dose 250 mg/kg. The assay is classed as functional. A digest of the protocol: as §2
Assay [15] relates to Rattus norvegicus. The experiment in a line: Percent catalepsy in male Spargue-Dawley rat at pretreatment time 240 mins and when administered po at dose 250 mg/kg. The assay is classed as functional. An outline of the steps: as §2
Assay [16] concerns Rattus norvegicus. Nature of the assay: Percent catalepsy in male Spargue-Dawley rat at pretreatment time 240 mins and when administered ip at dose 50 mg/kg. Particulars: route intraperitoneal. The assay is classed as functional. An outline of the steps: as §2
In assay [17] the test system is Rattus norvegicus. Nature of the assay: compound was tested for antipsychotic activity by conditioned avoidance response(CAR) assay in rats with a pretreatment period of 60 min upon peroral administration. Values in brackets indicates 95% confidence limits for ED50. The assay is classed as functional. To be noted: po. A digest of the protocol: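 Rats trained in conditioned avoidance were run in a 1-h session on two consecutive days (N = 4). The read-out was reduction of the conditioned response to a disagreeable stimulus. Oral dosing was 60 min before testing. Fed rats had food and water until placed in the test chambers; fasted rats had no food overnight before the experiment.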

The subject of assay [18] is Rattus norvegicus. The experiment in a line: compound was tested for antipsychotic activity by conditioned avoidance response(CAR) assay in rats with a pretreatment period of 60 min upon peroral administration. Particulars: po. The assay is classed as functional. A digest of the protocol: as §1
Assay [19] relates to Rattus norvegicus. The experiment in a line: Percent catalepsy in male Spargue-Dawley rat at pretreatment time 240 mins and administered ip at dose 50 mg/kg. The assay is classed as functional. To be noted: route intraperitoneal. A digest of the protocol:
as §2

One may read the Ki as a measure of affinity in units of concentration, obtained from inhibition or displacement. What is called inhibition in vivo is the relative decrease from the control value, in per cent. Regarding `CC(=O)N(C)C(=O)c1cccc(CN2CCN(c3ccccc3OC(C)C)CC2)c1`, the inhibition constant (Ki) amounted to 388 nM in [1] and 3.3 nM in [5]. Also, in assay [2], the inhibition in vivo at 5 mg/kg was -94.5%. In addition, in [3], the inhibition in vivo at 1 mg/kg was -9.6%. In addition, the inhibition in vivo at 20 mg/kg in [4] was -1.6%.

As to `CC(C)Oc1ccccc1N1CCN(CCCCc2ccc(C(=O)N3CCCCC3)cc2)CC1`, the Ki in [1] stood at 284 nM. In addition, the inhibition in vivo at 15 mg/kg in [6] is -95.3%.

On to `CC(C)Oc1ccccc1N1CCN(CCc2ccc(C(=O)N3CCCCC3)cc2)CC1`, for which the figures for the Ki in assay [1] and in assay [5] were 2.1 nM and 2.5 nM, respectively. The inhibition in vivo at 15 mg/kg in assay [6] is -98.2%. In assay [3], the inhibition in vivo at 1 mg/kg was -1.1%.

Turning to `COc1ccccc1N1CCN(Cc2cccc(C(=O)N3CCCCCC3)c2)CC1`, the inhibition constant Ki in assay [1] was 4.7 nM; in [5] it was 0.46 nM. Also, in assay [2], the inhibition in vivo at 5 mg/kg was -94.6%. Moreover, the Catalepsy in assay [7] stood at 70%.

What is called ED50 is the dose at which the effect has come halfway, by size or by number of responders. As for `CC(C)Oc1ccccc1N1CCN(Cc2cccc(C(=O)N3CCCCCC3)c2)CC1`, the inhibition constant (Ki) in [1] was 2.1 nM; in assay [5] it was 0.6 nM. The ED50 in assay [8] is 0.85 mg/kg; in assay [9], 3.32 mg/kg; in assay [11], 15.4 mg/kg; in assay [12], 11.9 mg/kg. Also, the Catalepsy in assay [10] is given as 27.8%; in assay [13] it was 0%; in assay [14], 32.5%; in assay [15], 15.5%; in assay [16] it was 24.1%.

For `CN1CCN(C2=Nc3cc(Cl)ccc3Nc3ccccc32)CC1` [CLOZAPINE], the 50% effective dose (ED50) in [9] came to 9.3 mg/kg.

For `O=C(CCCN1CCC(O)(c2ccc(Cl)cc2)CC1)c1ccc(F)cc1` [HALOPERIDOL], in [17], the 50% effective dose (ED50) came to 0.31 mg/kg.

On to `CC(C)Oc1ccccc1N1CCN(Cc2cccc(C(=O)N3CCCCC3)c2)CC1` [MAZAPERTINE], for which the ED50 in assay [9] was 14.5 mg/kg; in assay [11], 26 mg/kg; in assay [12], 3.35 mg/kg; in assay [18] it was 11 mg/kg. Also, the Catalepsy in assay [7] stood at 32.4%; in [19], 47.8%.
